From ChEMBL document CHEMBL1144298, “Novel 3-aminochromans as potential pharmacological tools for the serotonin 5-HT(7) receptor” (Bioorg Med Chem Lett, 2005)

How the values were obtained:
[1] = Binding affinity for rat serotonin 5-HT1A receptor using [3H]8-OH-DPAT as radioligand expressed in CHO cells; assay type: cell-based
Procedure, shortened: (§1)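 In vitro radioligand binding on cloned receptors. For 5-HT7, cloned rat receptor expressed in Sf9 cells was labeled with [3H]5-HT. For 5-HT1A, cloned receptor expressed in CHO cells was labeled with [3H]8-OH-DPAT.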

[2] = biological target: 5-hydroxytryptamine receptor 7 (Rattus norvegicus, UniProt P32305); experiment: Binding affinity for rat serotonin 5-HT7 receptor expressed in Sf9 cells using [3H]5-HT radioligand; procedure, shortened: as §1
[3] = biological target: 5-hydroxytryptamine receptor 7 (Rattus norvegicus) (UniProt P32305); experiment: Efficacy at the 5-HT7 receptor by measuring its effect on cAMP production in CHO cells; assay type: functional, cell-based
Rattus norvegicus = species: Rattus norvegicus; experiment: Ratio of binding affinity for serotonin 5-HT1A to serotonin 5-HT7

Sequence of 5-hydroxytryptamine receptor 7 (Rattus norvegicus) (P32305 whole entry): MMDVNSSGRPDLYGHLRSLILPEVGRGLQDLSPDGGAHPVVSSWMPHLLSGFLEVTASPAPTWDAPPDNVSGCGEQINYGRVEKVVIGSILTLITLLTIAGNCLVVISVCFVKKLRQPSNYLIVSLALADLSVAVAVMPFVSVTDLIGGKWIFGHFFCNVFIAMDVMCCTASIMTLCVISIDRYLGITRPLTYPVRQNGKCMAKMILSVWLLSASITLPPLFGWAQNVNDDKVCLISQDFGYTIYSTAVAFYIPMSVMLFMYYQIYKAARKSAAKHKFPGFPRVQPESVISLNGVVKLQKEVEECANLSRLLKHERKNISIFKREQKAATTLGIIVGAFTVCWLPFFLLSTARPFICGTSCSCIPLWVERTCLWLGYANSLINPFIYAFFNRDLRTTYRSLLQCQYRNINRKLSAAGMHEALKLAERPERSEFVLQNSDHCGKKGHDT
Sequence of 5-hydroxytryptamine receptor 7 (P32305 whole entry): as above

Structure (SMILES) | Ki [1] [nM] | Ki [2] [nM] | Efficacy [3] [%] | Ratio (Rattus norvegicus) | Efficacy ([3]; filed as antagonist)
Cc1cccc(C)c1-c1ccc2c(c1)C[C@H](N(C)C)CO2 | 75.1 | 13.4 | 76 | 6 | –
CN(C)[C@@H]1COc2ccc(-c3ccccc3)cc2C1 | – | > 1000 | – | – | –
COc1cccc(OC)c1-c1ccc2c(c1)C[C@H](N(C)C)CO2 | – | 367 | – | – | –
O=S(=O)(c1ccc2cc[nH]c2c1)N1CCC[C@@H]1CCN1CCC(Oc2ccc(Cl)cc2)CC1 | 562 | 1.99 | – | 282 | Antagonist
CN(C)[C@@H]1COc2ccc(-c3c(O)cccc3O)cc2C1 | – | > 1000 | – | – | –
CCCN(CCC)[C@H]1COc2c(cccc2-c2c(OC)cccc2OC)C1 | 174 | – | – | 27 | –
COc1cccc(OC)c1-c1cccc2c1OC[C@@H](N(C)C)C2 | > 1000 | 5.29 | 28 | > 189 | –
COc1c(-c2ccc3c(c2)C[C@H](N(C)C)CO3)ccc2ccccc12 | 594 | 75.9 | – | 8 | –
